ChEMBL document CHEMBL4819122, “Novel 4-(piperazin-1-yl)quinolin-2(1H)-one bearing thiazoles with antiproliferative activity through VEGFR-2-TK inhibition” (Bioorg Med Chem, 2021)
Active and inactive are the calls of the source. No cut-off for these calls is given here.

Key:
HL-60 = assay: Cytotoxicity against human HL60 assessed as growth inhibition at 10 uM by NCI protocol relative to control; format: functional; settings: read-out: GI
How it was run: (§1)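 Run by NCI as a single-dose screen at 10 μM across the sixty-cell-line panel, which covers nine human tumour tissue types. The read-out is percent growth inhibition of treated cells relative to untreated cells.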

NCI-H226 = assay: Cytotoxicity against human NCI-H226 assessed as growth inhibition at 10 uM by NCI protocol relative to control; format: functional; settings: read-out: GI; how it was run: as §1
K562 = assay: Cytotoxicity against human K-562 assessed as growth inhibition at 10 uM by NCI protocol relative to control; format: functional; settings: read-out: GI; how it was run: as §1
MDA-MB-468 = assay: Cytotoxicity against human MDA-MB-468 assessed as growth inhibition at 10 uM by NCI protocol relative to control; format: functional; settings: read-out: GI; how it was run: as §1
T47D [1] = assay: Cytotoxicity against human T47D cells assessed as reduction in cell viability after 3 hrs by MTT assay
HOP-92 = assay: Cytotoxicity against human HOP-92 assessed as growth inhibition at 10 uM by NCI protocol relative to control; format: functional; settings: read-out: GI; how it was run: as §1
SF-295 = assay: Cytotoxicity against human SF-295 assessed as growth inhibition at 10 uM by NCI protocol relative to control; format: functional; settings: read-out: GI; how it was run: as §1
SK-MEL-5 = assay: Cytotoxicity against human SK-MEL-5 assessed as growth inhibition at 10 uM by NCI protocol relative to control; format: functional; settings: read-out: GI; how it was run: as §1
T47D [2] = assay: Cytotoxicity against human T-47D assessed as growth inhibition at 10 uM by NCI protocol relative to control; format: functional; settings: read-out: GI
How it was run: (§2)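 Run by the NCI under its standard protocol: one dose of 10 μM against a sixty-line panel from nine human tumour tissues. Result given as percent growth inhibition of treated cells relative to untreated cells.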

MDA-MB-231 = assay: Cytotoxicity against human MDA-MB-231 assessed as growth inhibition at 10 uM by NCI protocol relative to control; format: functional; settings: read-out: GI; how it was run: as §1
IGROV-1 = assay: Cytotoxicity against human IGROVI assessed as growth inhibition at 10 uM by NCI protocol relative to control; format: functional; settings: read-out: GI; how it was run: as §1
EKVX = assay: Cytotoxicity against human EKVX assessed as growth inhibition at 10 uM by NCI protocol relative to control; format: functional; settings: read-out: GI; how it was run: as §1
RXF 393 = assay: Cytotoxicity against human RXF 393 assessed as growth inhibition at 10 uM by NCI protocol relative to control; format: functional; settings: read-out: GI; how it was run: as §1
LOX IMVI = assay: Cytotoxicity against human LOX IMVI assessed as growth inhibition at 10 uM by NCI protocol relative to control; format: functional; settings: read-out: GI; how it was run: as §1
NCI-H460 = assay: Cytotoxicity against human NCI-H460 assessed as growth inhibition at 10 uM by NCI protocol relative to control; format: functional; settings: read-out: GI; how it was run: as §1
NCI-H522 = assay: Cytotoxicity against human NCI-H522 assessed as growth inhibition at 10 uM by NCI protocol relative to control; format: functional; settings: read-out: GI; how it was run: as §1
SN12C = assay: Cytotoxicity against human SN12C assessed as growth inhibition at 10 uM by NCI protocol relative to control; format: functional; settings: read-out: GI; how it was run: as §2
HCT-15 = assay: Cytotoxicity against human HCT-15 assessed as growth inhibition at 10 uM by NCI protocol relative to control; format: functional; settings: read-out: GI; how it was run: as §1
A549 = assay: Cytotoxicity against human A549 assessed as growth inhibition at 10 uM by NCI protocol relative to control; format: functional; settings: read-out: GI; how it was run: as §1
CCRF-CEM = assay: Cytotoxicity against human CCRF-CEM assessed as growth inhibition at 10 uM by NCI protocol relative to control; format: functional; settings: read-out: GI; how it was run: as §1
MDA-MB-435 = assay: Cytotoxicity against human MDA-MB-435 assessed as growth inhibition at 10 uM by NCI protocol relative to control; format: functional, cell-based; how it was run: as §1
A498 = assay: Cytotoxicity against human A498 assessed as growth inhibition at 10 uM by NCI protocol relative to control; format: functional; settings: read-out: GI; how it was run: as §1
MCF7 = assay: Cytotoxicity against human MCF7 assessed as growth inhibition at 10 uM by NCI protocol relative to control; format: functional; settings: read-out: GI; how it was run: as §1
UO-31 = assay: Cytotoxicity against human UO31 assessed as growth inhibition at 10 uM by NCI protocol relative to control; format: functional; settings: read-out: GI; how it was run: as §2
RPMI-8226 = assay: Cytotoxicity against human RPMI-8226 assessed as growth inhibition at 10 uM by NCI protocol relative to control; format: functional; how it was run: as §1
PC-3 = assay: Cytotoxicity against human PC3 assessed as growth inhibition at 10 uM by NCI protocol relative to control; format: functional; settings: read-out: GI; how it was run: as §1
UACC-62 = assay: Cytotoxicity against human UACC-62 assessed as growth inhibition at 10 uM by NCI protocol relative to control; format: functional; settings: read-out: GI; how it was run: as §2
MOLT-4 = assay: Cytotoxicity against human MOLT-4 assessed as growth inhibition at 10 uM by NCI protocol relative to control; format: functional; settings: read-out: GI; how it was run: as §1
BT-549 = assay: Cytotoxicity against human BT-549 assessed as growth inhibition at 10 uM by NCI protocol relative to control; format: functional; settings: read-out: GI; how it was run: as §1
HCT-116 = assay: Cytotoxicity against human HCT-116 assessed as growth inhibition at 10 uM by NCI protocol relative to control; format: functional; settings: read-out: GI; how it was run: as §1
SF-268 = assay: Cytotoxicity against human SF-268 assessed as growth inhibition at 10 uM by NCI protocol relative to control; format: functional; settings: read-out: GI; how it was run: as §1
ACHN = assay: Cytotoxicity against human ACHN assessed as growth inhibition at 10 uM by NCI protocol relative to control; format: functional; settings: read-out: GI; how it was run: as §1
SNB-19 = assay: Cytotoxicity against human SNB-19 assessed as growth inhibition at 10 uM by NCI protocol relative to control; format: functional; settings: read-out: GI; how it was run: as §2
NCI-H23 = assay: Cytotoxicity against human NCI-H23 assessed as growth inhibition at 10 uM by NCI protocol relative to control; format: functional; settings: read-out: GI; how it was run: as §1

Cc1ccc(-c2csc(NC(=O)CN3CCN(c4cc(=O)n(-c5ccccc5)c5ccccc45)CC3)n2)cc1 was tested. Which inhibition of growth at 10 µM (HL-60) did it give?
The inhibition of growth at 10 µM was 19.9%.

And the inhibition of growth at 10 µM (NCI-H226)?
Its inhibition of growth at 10 µM is 17.3%.

What about the inhibition of growth at 10 µM (K562) of the same compound?
Its inhibition of growth at 10 µM is 49.3%.

And the inhibition of growth at 10 µM (MDA-MB-468)?
The inhibition of growth at 10 µM was 30.2%.

What about the IC50 (T47D [1]) of the same compound?
The IC50 was 16.5 µM.

And the inhibition of growth at 10 µM (HOP-92)?
The inhibition of growth at 10 µM was 13.8%.

And the inhibition of growth at 10 µM (SF-295)?
Its inhibition of growth at 10 µM is 14.4%.

What about the inhibition of growth at 10 µM (SK-MEL-5) of the same compound?
Its inhibition of growth at 10 µM is 13.5%.

And the inhibition of growth at 10 µM (T47D [2])?
Its inhibition of growth at 10 µM is 40.9%.

What about the inhibition of growth at 10 µM (MDA-MB-231) of the same compound?
The inhibition of growth at 10 µM was 17.4%.

What about the inhibition of growth at 10 µM (IGROV-1) of the same compound?
Its inhibition of growth at 10 µM is 20.2%.

What about the inhibition of growth at 10 µM (EKVX) of the same compound?
Its inhibition of growth at 10 µM is 26.5%.

What about the inhibition of growth at 10 µM (RXF 393) of the same compound?
The inhibition of growth at 10 µM was 13.2%.

What about the inhibition of growth at 10 µM (LOX IMVI) of the same compound?
Its inhibition of growth at 10 µM is 12.2%.

And the inhibition of growth at 10 µM (NCI-H460)?
The inhibition of growth at 10 µM was 11.1%.

And the inhibition of growth at 10 µM (NCI-H522)?
The inhibition of growth at 10 µM was 22.9%.

And the inhibition of growth at 10 µM (SN12C)?
Its inhibition of growth at 10 µM is 13.1%.

And the inhibition of growth at 10 µM (HCT-15)?
Its inhibition of growth at 10 µM is 26%.

What about the inhibition of growth at 10 µM (A549) of the same compound?
Its inhibition of growth at 10 µM is 12%.

What about the inhibition of growth at 10 µM (CCRF-CEM) of the same compound?
The inhibition of growth at 10 µM was 14.8%.

And the “growth inhibition (GI)” value (MDA-MB-435)?
Its value is “inactive”.

What about the inhibition of growth at 10 µM (A498) of the same compound?
Its inhibition of growth at 10 µM is 18.6%.

What about the inhibition of growth at 10 µM (MCF7) of the same compound?
The inhibition of growth at 10 µM was 13.5%.

What about the inhibition of growth at 10 µM (UO-31) of the same compound?
The inhibition of growth at 10 µM was 27%.

What about the “growth inhibition (GI)” value (RPMI-8226) of the same compound?
The value was “inactive”.

And the inhibition of growth at 10 µM (PC-3)?
The inhibition of growth at 10 µM was 23.1%.

And the inhibition of growth at 10 µM (UACC-62)?
Its inhibition of growth at 10 µM is 20.1%.

What about the inhibition of growth at 10 µM (MOLT-4) of the same compound?
Its inhibition of growth at 10 µM is 32.2%.

What about the inhibition of growth at 10 µM (BT-549) of the same compound?
Its inhibition of growth at 10 µM is 14.4%.

What about the inhibition of growth at 10 µM (HCT-116) of the same compound?
The inhibition of growth at 10 µM was 20.2%.

What about the inhibition of growth at 10 µM (SF-268) of the same compound?
Its inhibition of growth at 10 µM is 13.4%.

What about the inhibition of growth at 10 µM (ACHN) of the same compound?
The inhibition of growth at 10 µM was 15.1%.

What about the inhibition of growth at 10 µM (SNB-19) of the same compound?
Its inhibition of growth at 10 µM is 21.8%.

What about the inhibition of growth at 10 µM (NCI-H23) of the same compound?
Its inhibition of growth at 10 µM is 29.7%.

With O=c1cc(N2CCNCC2)c2ccccc2n1-c1ccccc1 as the compound, how does the IC50 (T47D [1]) read?
Its IC50 is 92.1 µM.

And the inhibition of growth at 10 µM (HOP-92)?
The inhibition of growth at 10 µM was 17%.

And the “growth inhibition (GI)” value (MDA-MB-435)?
Its value is “inactive”.
